In ChEMBL document CHEMBL3272220, “Central nervous system active 5-oxo-1,4,5,6,7,8-hexahydrocinnolines” (J Med Chem, 1976):
The source made the active and inactive calls. The rule behind the calls is not given here.

Experiments:
Mus musculus [1] = assay: Central nervous system depressant activity in CF albino mouse assessed as inhibition of spontaneous motor activity at 500 mg/kg, po measured within 15 mins relative to control; assay type: functional; settings: for inhibition in vivo at 500 mg/kg: 0.25 h
In short: (§1)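 Male CF mice got 500 mg/kg orally as a 0.2% agar suspension. Scoring was at peak drug effect on a 0-4+ scale. Scores were judged together from percentage inhibition of spontaneous motor activity, a ptotic index based on percentage eye closure, and the degree of sedation.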

Mus musculus [2] = assay: Antidepressant activity in CF albino mouse assessed as inhibition of reserpine-induced hypothermia at 25 mg/kg, po relative to control; assay type: functional
In short: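 Oral dosing was 25 mg/kg in 0.2% agar suspension to male CF mice. Antagonism of reserpine-induced hypothermia was measured and graded on a plus-scale.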

Mus musculus [3] = assay: Anticonvulsant activity in po dosed CF albino mouse assessed as protection against electroshock-induced seizure; assay type: functional
In short: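 Male CF mice were dosed orally, with the vehicle for po dosing being a 0.2% agar suspension. Protection against electroshock-induced seizures was examined at 500 mg/kg po. Activity is reported as ED50 in mg/kg po.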

Mus musculus [4] = assay: Antidepressant activity in CF albino mouse assessed as potentiation of dopa-induced response at 25 mg/kg, po relative to control; assay type: functional
In short: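 Male CF mice received 25 mg/kg orally in 0.2% agar suspension. The read-out was potentiation of the Dopa response. Results were graded on a plus-scale.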

Mus musculus [5] = assay: Toxicity in CF albino mouse assessed as mild convulsion at 500 mg/kg, po; assay type: organism-based; design: dose 500 mg/kg, route oral; settings: in vivo
Mus musculus [6] = assay: Central nervous system depressant activity in CF albino mouse assessed as induction of sedation at 25 mg/kg, po; assay type: functional, organism-based; design: dose 25 mg/kg
Mus musculus [7] = assay: Central nervous system depressant activity in CF albino mouse assessed as induction of sedation without arousability at 500 mg/kg, po; assay type: functional, organism-based; design: dose 500 mg/kg; in short: as §1
Mus musculus [8] = assay: Toxicity in CF albino mouse assessed as tremor at 500 mg/kg, po; assay type: organism-based; design: dose 500 mg/kg, route oral; settings: in vivo
Mus musculus [9] = assay: Central nervous system depressant activity in CF albino mouse assessed as eye closure rate at 500 mg/kg, po relative to control; assay type: functional; in short: as §1
Mus musculus [10] = assay: Toxicity in CF albino mouse at 500 mg/kg, po; assay type: organism-based; design: dose 500 mg/kg, route oral; settings: in vivo
Mus musculus [11] = assay: Central nervous system depressant activity in CF albino mouse assessed as induction of sedation at 500 mg/kg, po; assay type: functional, organism-based; design: dose 500 mg/kg; in short: as §1
Mus musculus [12] = assay: Central nervous system depressant activity in CF albino mouse assessed as induction of sedation with arousability at 500 mg/kg, po; assay type: functional, organism-based; design: dose 500 mg/kg; in short: as §1
Mus musculus [13] = assay: Central nervous system depressant activity in po dosed CF albino mouse assessed as induction of sedation; assay type: functional, organism-based

CN1N=C(c2ccccc2)CC2=C1CC(C)(C)CC2=O
inhibition (Mus musculus [1]): inactive
inhibition in vivo at 25 mg/kg (Mus musculus [2]): 51%
ED50 (Mus musculus [3]): inactive
Activity (Mus musculus [4]): 26%

CCN(CC)CCN1N=C(c2ccc(F)cc2)CC2=C1CC(C)(C)CC2=O
inhibition in vivo at 500 mg/kg (Mus musculus [1]): 51%
Activity (Mus musculus [5]): Toxic
Activity (Mus musculus [6]): Active
Activity (Mus musculus [7]): inactive
inhibition in vivo at 25 mg/kg (Mus musculus [2]): 26%
Activity (Mus musculus [8]): Toxic
ED50 (Mus musculus [3]): 150 mg/kg
Activity (Mus musculus [9]): 75%
Activity (Mus musculus [4]): 51%

CCN(CC)CCN1N=C(c2ccccc2)CC2=C1CCCC2=O.[O-][Cl+3]([O-])([O-])O
inhibition (Mus musculus [1]): inactive
Activity (Mus musculus [10]): Toxic
inhibition in vivo at 25 mg/kg (Mus musculus [2]): 26%
ED50 (Mus musculus [3]): 200 mg/kg
Activity (Mus musculus [4]): 51%

CCN(CC)CCN1N=C(c2ccccc2)C(C)C2=C1CC(C)(C)CC2=O.[O-][Cl+3]([O-])([O-])O (centres undefined)
inhibition in vivo at 500 mg/kg (Mus musculus [1]): 1%
Activity (Mus musculus [5]): Toxic
Activity (Mus musculus [11]): inactive
inhibition in vivo at 25 mg/kg (Mus musculus [2]): 0%
Activity (Mus musculus [8]): Toxic
ED50 (Mus musculus [3]): 400 mg/kg
Activity (Mus musculus [9]): 25%
Activity (Mus musculus [4]): 26%

CN(C)CCN1N=C(c2ccc(Br)cc2)CC2=C1CC(C)(C)CC2=O.[O-][Cl+3]([O-])([O-])O
inhibition in vivo at 500 mg/kg (Mus musculus [1]): 51%
Activity (Mus musculus [12]): Active
inhibition (Mus musculus [2]): inactive
ED50 (Mus musculus [3]): 100 mg/kg
Activity (Mus musculus [9]): 75%
Activity (Mus musculus [4]): 51%

CN(C)CCN1N=C(c2ccccc2)CC2=C1CC(C)(C)CC2=O.[O-][Cl+3]([O-])([O-])O
inhibition in vivo at 500 mg/kg (Mus musculus [1]): 51%
Activity (Mus musculus [5]): Toxic
Activity (Mus musculus [13]): Dose-dependent effect
Activity (Mus musculus [7]): inactive
inhibition in vivo at 25 mg/kg (Mus musculus [2]): 26%
Activity (Mus musculus [8]): Toxic
ED50 (Mus musculus [3]): 500 mg/kg
Activity (Mus musculus [9]): 75%
Activity (Mus musculus [4]): 51%

CCOC(=O)NNC1=C(CC(=O)c2ccccc2)C(=O)CC(C)(C)C1
inhibition in vivo at 500 mg/kg (Mus musculus [1]): 1%
Activity (Mus musculus [11]): inactive
inhibition in vivo at 25 mg/kg (Mus musculus [2]): 51%
ED50 (Mus musculus [3]): inactive
Activity (Mus musculus [9]): 25%
Activity (Mus musculus [4]): 26%

CC1(C)CC(=O)C2=C(C1)NN=C(c1ccccc1)C2
inhibition (Mus musculus [1]): inactive
inhibition in vivo at 25 mg/kg (Mus musculus [2]): 26%
ED50 (Mus musculus [3]): inactive
Activity (Mus musculus [4]): 26%

CC1(C)CC(=O)C2=C(C1)N(CCO)N=C(c1ccccc1)C2.Cc1ccc(S(=O)(=O)O)cc1
inhibition in vivo at 500 mg/kg (Mus musculus [1]): 1%
Activity (Mus musculus [11]): inactive
inhibition in vivo at 25 mg/kg (Mus musculus [2]): 26%
ED50 (Mus musculus [3]): inactive
Activity (Mus musculus [9]): 25%
Activity (Mus musculus [4]): 51%

CCN(CC)CCN1N=C(c2cc(OC)c(OC)c(OC)c2)CC2=C1CC(C)(C)CC2=O.[O-][Cl+3]([O-])([O-])O
inhibition (Mus musculus [1]): inactive
inhibition in vivo at 25 mg/kg (Mus musculus [2]): 51%
ED50 (Mus musculus [3]): inactive
Activity (Mus musculus [4]): 26%

CCN(CC)CCN1N=C(c2ccccc2)CC2=C1CC(C)(C)CC2=O.[O-][Cl+3]([O-])([O-])O
inhibition in vivo at 500 mg/kg (Mus musculus [1]): 26%
Activity (Mus musculus [5]): Toxic
Activity (Mus musculus [11]): Active
inhibition in vivo at 25 mg/kg (Mus musculus [2]): 26%
Activity (Mus musculus [8]): Toxic
ED50 (Mus musculus [3]): 225 mg/kg
Activity (Mus musculus [9]): 50%
Activity (Mus musculus [4]): 51%

CC1(C)CC(=O)C(CC(=O)c2ccccc2)=C(NNc2ccncc2)C1
inhibition in vivo at 500 mg/kg (Mus musculus [1]): 1%
Activity (Mus musculus [11]): inactive
inhibition in vivo at 25 mg/kg (Mus musculus [2]): 76%
ED50 (Mus musculus [3]): inactive
Activity (Mus musculus [9]): 25%
Activity (Mus musculus [4]): 51%

CC1=NNC2=C(C1)C(=O)CC(C)(C)C2
inhibition (Mus musculus [1]): inactive
inhibition in vivo at 25 mg/kg (Mus musculus [2]): 0%
ED50 (Mus musculus [3]): inactive
Activity (Mus musculus [4]): 51%

CC1(C)CC(=O)C2=C(C1)N(C(N)=O)N=C(c1ccccc1)C2
inhibition (Mus musculus [1]): inactive
inhibition in vivo at 25 mg/kg (Mus musculus [2]): 26%
ED50 (Mus musculus [3]): inactive
Activity (Mus musculus [4]): 51%

CC1(C)CC(=O)C2=C(C1)N(CCN1CCNCC1)N=C(c1ccc(Br)cc1)C2.Cl.O
inhibition in vivo at 500 mg/kg (Mus musculus [1]): 26%
Activity (Mus musculus [11]): Active
inhibition in vivo at 25 mg/kg (Mus musculus [2]): 26%
ED50 (Mus musculus [3]): inactive
Activity (Mus musculus [9]): 50%
Activity (Mus musculus [4]): 0%

CN(C)CCN/N=C1/CC(C)(C)CC2=C1CC(c1ccccc1)=NN2CCN(C)C
inhibition (Mus musculus [1]): inactive
ED50 (Mus musculus [3]): inactive

CC1(C)CC(=O)C(CC(=O)c2ccccc2)=C(NNC(=O)c2ccncc2)C1
inhibition in vivo at 500 mg/kg (Mus musculus [1]): 1%
Activity (Mus musculus [11]): inactive
inhibition in vivo at 25 mg/kg (Mus musculus [2]): 51%
ED50 (Mus musculus [3]): inactive
Activity (Mus musculus [9]): 25%
Activity (Mus musculus [4]): 51%

CN(C)CCN1N=C(c2ccc(F)cc2)CC2=C1CC(C)(C)CC2=O.O.O=C(O)C(=O)O
inhibition (Mus musculus [1]): inactive
Activity (Mus musculus [5]): Toxic
inhibition in vivo at 25 mg/kg (Mus musculus [2]): 26%
Activity (Mus musculus [8]): Toxic
ED50 (Mus musculus [3]): inactive
Activity (Mus musculus [4]): 26%

CCN(CC)CCN1N=C(c2ccc(OC)cc2)CC2=C1CC(C)(C)CC2=O.[O-][Cl+3]([O-])([O-])O
inhibition in vivo at 500 mg/kg (Mus musculus [1]): 1%
Activity (Mus musculus [11]): inactive
inhibition in vivo at 25 mg/kg (Mus musculus [2]): 0%
ED50 (Mus musculus [3]): 300 mg/kg
Activity (Mus musculus [9]): 25%
Activity (Mus musculus [4]): 26%

CN(C)CCCN1N=C(c2ccccc2)CC2=C1CC(C)(C)CC2=O.O.[O-][Cl+3]([O-])([O-])O
inhibition in vivo at 500 mg/kg (Mus musculus [1]): 1%
Activity (Mus musculus [11]): inactive
inhibition in vivo at 25 mg/kg (Mus musculus [2]): 26%
ED50 (Mus musculus [3]): 500 mg/kg
Activity (Mus musculus [9]): 25%
Activity (Mus musculus [4]): 51%

CC1(C)CC(=O)C2=C(C1)N(CCN1CCNCC1)N=C(c1ccc(F)cc1)C2.Cc1ccc(S(=O)(=O)O)cc1.O
inhibition (Mus musculus [1]): inactive
inhibition in vivo at 25 mg/kg (Mus musculus [2]): 26%
ED50 (Mus musculus [3]): inactive
Activity (Mus musculus [4]): 51%

CC1(C)CC(=O)c2cc(-c3ccccc3)nnc2C1
inhibition in vivo at 500 mg/kg (Mus musculus [1]): 1%
Activity (Mus musculus [5]): Toxic
Activity (Mus musculus [11]): inactive
inhibition in vivo at 25 mg/kg (Mus musculus [2]): 26%
Activity (Mus musculus [8]): Toxic
ED50 (Mus musculus [3]): 500 mg/kg
Activity (Mus musculus [9]): 25%
Activity (Mus musculus [4]): 26%

CCN(CC)CCn1nc(C)c(=O)c2c1CC(C)(C)CC2=O
inhibition (Mus musculus [1]): inactive
inhibition in vivo at 25 mg/kg (Mus musculus [2]): 51%
ED50 (Mus musculus [3]): inactive
Activity (Mus musculus [4]): 26%

CC1(C)CC(=O)C(CC(=O)c2ccccc2)=C(NNC(=N)N)C1
inhibition in vivo at 500 mg/kg (Mus musculus [1]): 1%
Activity (Mus musculus [11]): inactive
inhibition in vivo at 25 mg/kg (Mus musculus [2]): 76%
ED50 (Mus musculus [3]): inactive
Activity (Mus musculus [9]): 25%
Activity (Mus musculus [4]): 51%

CC1(C)CC(=O)C2=C(C1)N(c1ccccc1)N=C(c1ccccc1)C2
inhibition (Mus musculus [1]): inactive
inhibition in vivo at 25 mg/kg (Mus musculus [2]): 26%
ED50 (Mus musculus [3]): inactive
Activity (Mus musculus [4]): 0%

CCN(CC)CCN1N=C(c2ccc(Br)cc2)CC2=C1CC(C)(C)CC2=O
inhibition in vivo at 500 mg/kg (Mus musculus [1]): 26%
Activity (Mus musculus [5]): Toxic
Activity (Mus musculus [11]): Active
inhibition in vivo at 25 mg/kg (Mus musculus [2]): 26%
Activity (Mus musculus [8]): Toxic
ED50 (Mus musculus [3]): 100 mg/kg
Activity (Mus musculus [9]): 50%
Activity (Mus musculus [4]): 26%
